# Measurements of several laboratories.
# Compare with care: the assays were run in different laboratories.
# Target: Discoidin domain-containing receptor 2 (DDR2, Homo sapiens, UniProt Q16832)
# One construct used (Q16832 1-855): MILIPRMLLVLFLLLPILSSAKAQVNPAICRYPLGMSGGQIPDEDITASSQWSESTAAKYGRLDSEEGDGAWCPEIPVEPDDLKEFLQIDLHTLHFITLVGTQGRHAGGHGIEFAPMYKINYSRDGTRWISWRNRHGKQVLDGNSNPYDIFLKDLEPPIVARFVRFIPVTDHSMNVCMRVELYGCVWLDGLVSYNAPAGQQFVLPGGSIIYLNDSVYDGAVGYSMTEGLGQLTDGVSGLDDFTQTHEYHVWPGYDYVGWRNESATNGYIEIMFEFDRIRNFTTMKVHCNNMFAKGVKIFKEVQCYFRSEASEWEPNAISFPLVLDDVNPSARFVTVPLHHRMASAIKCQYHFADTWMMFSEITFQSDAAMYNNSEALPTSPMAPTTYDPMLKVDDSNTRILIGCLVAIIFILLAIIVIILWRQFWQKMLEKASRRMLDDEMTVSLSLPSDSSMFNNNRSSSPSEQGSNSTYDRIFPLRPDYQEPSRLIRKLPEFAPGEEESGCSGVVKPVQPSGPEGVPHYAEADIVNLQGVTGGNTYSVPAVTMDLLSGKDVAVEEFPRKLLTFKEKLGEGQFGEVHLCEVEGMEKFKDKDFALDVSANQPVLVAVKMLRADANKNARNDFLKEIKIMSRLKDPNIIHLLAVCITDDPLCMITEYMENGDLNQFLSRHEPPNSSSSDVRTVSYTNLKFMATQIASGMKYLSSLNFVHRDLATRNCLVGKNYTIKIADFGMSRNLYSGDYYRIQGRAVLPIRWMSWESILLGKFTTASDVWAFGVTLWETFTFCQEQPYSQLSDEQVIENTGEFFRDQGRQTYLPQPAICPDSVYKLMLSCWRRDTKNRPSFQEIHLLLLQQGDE
SMILES,read-out,technique,tested at,remaining binding
O=C(c1ccc(Nc2ncc(Cl)c(-c3cc4ccccc4s3)n2)cc1)N1CCC(N2CCCC2)CC1,binding,competition with immobilised ligand,1 µM,23%
O=C(NCC1CCOCC1)c1n[nH]cc1NC(=O)c1c(F)cccc1F,binding,competition with immobilised ligand,1 µM,100%
COc1ccnn2ncc(-c3ccnc(N(C)C)n3)c12,binding,,1 µM,67%
O=c1nc(-c2ccccn2)sc2ccccc12,cell-free assay,competition with immobilised ligand,1 µM,100%
O=C(c1ccc(Nc2ncc(Cl)c(-c3ccc(Cl)s3)n2)cc1)N1CCC(N2CCCC2)CC1,binding,competition with immobilised ligand,1 µM,33%
N[C@@H]1CCN(c2nccc(-c3cnn4ncccc34)n2)C1,binding,,1 µM,100%
Nc1cnc(N2CCc3cc(S(=O)(=O)Nc4c(F)cc(Cl)cc4F)cc(N4CCCC4=O)c32)nc1,cell-free assay,competition with immobilised ligand,1 µM,100%
COc1ncc2cc3ccccc3nc2c1C#N,cell-free assay,competition with immobilised ligand,5 µM,94%
O=C(O)c1cc(-c2ccc(C3CCNCC3)cc2)c2ccc(-c3ccc(C(F)(F)F)cc3)cc2c1,cell-free assay,competition with immobilised ligand,1 µM,100%
c1cnn2ncc(-c3ccnc(N4CCC45COC5)n3)c2c1,binding,,1 µM,83%
CN(C)CC#Cc1ccc(OCCCc2sc(N3CCc4cccc(C(=O)Nc5nc6ccccc6s5)c4C3)nc2C(=O)O)c(F)c1,cell-free assay,competition with immobilised ligand,1 µM,83%
C=CC(=O)N1CCC(C(=O)NCC(=O)N2CCN(c3nc(-c4cnc(N)nc4C(F)F)nc(N4CCOCC4)n3)CC2)CC1,binding,competition with immobilised ligand,1 µM,83%
CN(C)c1nccc(-c2cnc3ncccn23)n1,binding,,1 µM,84%
O=C(N[C@H]1CCCCC/C=C\C2C[C@@]2(C(=O)O)NC(=O)[C@@H]2C[C@@H](Oc3ccncc3)CN2C1=O)OC1CCCC1 (some centres unmarked),cell-free assay,competition with immobilised ligand,1 µM,100%
O=C(NCCCN1CCOCC1)c1ccc(Nc2nccc(-c3cc4ccccc4s3)n2)cc1,binding,competition with immobilised ligand,1 µM,43%
CC(C)CC(=O)N1CCc2nc(-c3ccc(Br)cc3)nc(N(C)Cc3ccccc3)c2C1,cell-free assay,competition with immobilised ligand,0.1 µM,97%
CN(c1nccc(-c2cnn3ncccc23)n1)C1CC1,binding,,1 µM,100%
COc1cnc(Nc2cccc(S(N)(=O)=O)c2)nc1N1CCN(c2ccccc2)CC1,binding,competition with immobilised ligand,1 µM,66%
C[C@@H]1CCN(c2nccc(-c3cnn4ncccc34)n2)C1,binding,,1 µM,66%
CCN1CCN(Cc2ccc(C(=O)Nc3ccc(C)c(Oc4ccc5c(c4)CC(=O)N5)c3)cc2C(F)(F)F)CC1,binding,competition with immobilised ligand,1 µM,14%
